In ChEMBL document CHEMBL1143267, “Type II NADH dehydrogenase of the respiratory chain of Plasmodium falciparum and its inhibitors” (Bioorg Med Chem Lett, 2009):
pIC50: −log10 of the molar value.

Experiments:
[1] = Inhibition of Plasmodium falciparum NDH2
Outline: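 Purified recombinant His-tagged enzyme, HEPES pH 8.0. Reaction with 200 µM NADH and 100 µM CoQ0. NAD+ product quantified by fluorescence after acetophenone/formic acid derivatisation at 100 °C (ex 372/em 444 nm). Compounds tested up to 10 µM. IC50 from three independent experiments.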

[2] = biological target: T1, Dihydroorotate dehydrogenase (Plasmodium falciparum, UniProt Q54A96); experiment: Inhibition of Plasmodium falciparum DHOD
T1 sequence (Q54A96 whole entry): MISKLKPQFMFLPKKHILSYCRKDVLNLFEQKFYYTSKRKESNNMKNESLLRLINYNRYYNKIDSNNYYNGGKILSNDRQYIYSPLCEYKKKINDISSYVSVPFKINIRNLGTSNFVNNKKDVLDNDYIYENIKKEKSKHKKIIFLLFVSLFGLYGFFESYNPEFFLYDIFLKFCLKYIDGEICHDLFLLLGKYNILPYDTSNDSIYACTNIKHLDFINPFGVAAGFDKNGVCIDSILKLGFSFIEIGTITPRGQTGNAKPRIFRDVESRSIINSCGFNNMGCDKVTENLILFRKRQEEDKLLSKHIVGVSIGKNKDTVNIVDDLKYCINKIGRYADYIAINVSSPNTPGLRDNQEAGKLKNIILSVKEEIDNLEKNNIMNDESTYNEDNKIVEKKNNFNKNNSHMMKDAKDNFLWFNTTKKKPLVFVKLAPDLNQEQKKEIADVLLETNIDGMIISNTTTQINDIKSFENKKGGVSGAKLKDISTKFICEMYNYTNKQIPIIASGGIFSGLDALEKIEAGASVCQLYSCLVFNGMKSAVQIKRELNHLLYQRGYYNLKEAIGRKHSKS
Outline: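 DCIP-coupled chromogenic assay with 500 µM L-dihydroorotate and 115 µM CoQ0 as electron acceptor. Compounds tested up to 10 µM. IC50 from three independent experiments.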

[3] = biological target: T2, Dihydroorotate dehydrogenase (fumarate) (Saccharomyces cerevisiae S288c, UniProt P28272); experiment: Inhibition of Saccharomyces cerevisiae DHOD
T2 sequence (P28272 whole entry): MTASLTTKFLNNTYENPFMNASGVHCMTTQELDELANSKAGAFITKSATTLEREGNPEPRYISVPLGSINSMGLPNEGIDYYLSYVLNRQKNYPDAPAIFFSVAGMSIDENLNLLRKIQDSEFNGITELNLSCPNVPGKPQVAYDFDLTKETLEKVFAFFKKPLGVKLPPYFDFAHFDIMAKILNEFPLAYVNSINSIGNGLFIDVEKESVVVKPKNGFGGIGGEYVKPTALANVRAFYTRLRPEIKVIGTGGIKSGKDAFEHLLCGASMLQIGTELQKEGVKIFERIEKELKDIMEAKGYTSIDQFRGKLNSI

Plasmodium falciparum [4] = experiment: Antimalarial activity against Plasmodium falciparum DD2 expressing Saccharomyces cerevisiae DHOD by [3H]hypoxanthine uptake; assay type: functional, organism-based
Outline: (§1)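 Asexual parasite proliferation measured by [3H]-hypoxanthine incorporation dose–effect curves, in parental DD2 and a transgenic DD2 line expressing yeast cytoplasmic DHOD. IC50 from three independent experiments. Antimycin A, a mixture of A1–A4, expressed in mg/mL.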

Plasmodium falciparum [5] = experiment: Antimalarial activity against Plasmodium falciparum DD2 by [3H]hypoxanthine uptake; assay type: functional, organism-based; outline: as §1
Plasmodium falciparum [6] = experiment: Activity of Plasmodium falciparum NDH2 expressed in Escherichia coli by Michaelis-Menten plot
Outline: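 Full-length enzyme with C-terminal 6xHis tag, purified in 0.5% Triton X-100. NAD+ formed was quantified by fluorescence: acetophenone base, then formic acid at 100 °C, excitation 372 nm, emission 444 nm. HEPES pH 8.0. One substrate (electron acceptor or NADH) varied while the other was fixed at 500 µM. Km and kcat from best-fit Michaelis–Menten curves, three independent experiments.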

| Structure (SMILES) | pIC50 [1] | pIC50 [2] | pIC50 [3] | pIC50 (Plasmodium falciparum [4]) | pIC50 (Plasmodium falciparum [5]) | Km (Plasmodium falciparum [6]) [µM] | kcat (Plasmodium falciparum [6]) [s⁻¹] |
| --- | --- | --- | --- | --- | --- | --- | --- |
| CCCCCC[C@H]1C(=O)O[C@H](C)[C@H](NC(=O)c2cccc(NC=O)c2O)C(=O)O[C@@H](C)[C@@H]1OC(=O)CC(C)C [ANTIMYCIN A] | < 5.00 | < 5.00 | < 5.00 | < 5.00 | – | – | – |
| C=C(C)[C@H]1Cc2c(ccc3c2O[C@@H]2COc4cc(OC)c(OC)cc4[C@@H]2C3=O)O1 [ROTENONE] | < 5.00 | < 5.00 | < 5.00 | < 5.00 | < 5.00 | – | – |
| O=C1C=CC(=Nc2cc(Cl)c(O)c(Cl)c2)C=C1 | – | – | – | – | – | 4.6 | 0.0317 |
| O=c1cc(-c2ccccc2)oc2ccccc12 [FLAVONE] | < 5.00 | < 5.00 | < 5.00 | < 5.00 | 8.70 | – | – |
| c1ccc2c(c1)[I+]c1ccccc1-2 [DIPHENYLENEIODONIUM CHLORIDE] | – | < 5.00 | – | – | – | – | – |
| C[C@@H]1CC[C@H]2[C@@H](C)C(=O)O[C@@H]3O[C@@]4(C)CC[C@@H]1[C@]32OO4 [ARTEMISININ] | < 5.00 | < 5.00 | < 5.00 | 8.22 | – | – | – |
| CCCCCCCCCCCCc1cc(=O)c2ccccc2n1O | < 5.00 | 5.40 | < 5.00 | < 5.00 | – | – | – |
| c1ccc([I+]c2ccccc2)cc1 [DIPHENYLIODONIUM CHLORIDE] | < 5.00 | < 5.00 | < 5.00 | 4.97 | 4.91 | – | – |
| O=C1C(O)=C([C@H]2CC[C@H](c3ccc(Cl)cc3)CC2)C(=O)c2ccccc21 [ATOVAQUONE] | < 5.00 | < 5.00 | < 5.00 | < 5.00 | 8.70 | – | – |
| CC1=CC(=O)c2ccccc2C1=O | – | – | – | – | – | 239 | 0.0767 |
